Compound activity as filed in PubChem.
ATG4B inh – ATG4B (human) cysteine protease inhibition | actives 0.51% (n = 340,000) | Q9Y4P1 | ATG4B cleavage of LC3-PLA2, NBD-HPC fluorescence, 1 h | inhibition, % at 8.33 µM; in the data active = inhibition above about 40%
HKDC1 inh – inhibitors of human hexokinase HKDC1 | recombinant HKDC1, G6PDH/diaphorase resazurin coupled fluorescence | actives 0.16% (n = 340,000) | Q2TB90 | AID 493160 | inhibition, % at 20 µM;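 active = inhibition above about 35% when tested at 20 µM, limit read from the data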
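System: Recombinant HKDC1 hexokinase | Amount: HKDC1 at 5 µg/mL | Reagent: Glucose with 1 mM ATP | Doses: Single 20 µM dose | Incubation: Reaction time 90 min, room temperature, protected from light | Signal: Coupled resazurin fluorescence, excitation 525 nm, emission 613 nm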
LANA-H2A inh – blocks KSHV LANA binding to histone H2A/H2B. Q9QR71. cell-free LANA-H2A/H2B peptide, fluorescence polarization. inhibition, % (concentration not given with the values). actives 0.6% (n = 320,000). AID 2629; in the data active = inhibition mostly above about 10%, no sharp cut-off; inactive = mostly below about 6.7%
HDAC3 inhib – blocks human histone deacetylase 3 | recombinant HDAC3, fluorogenic peptide/trypsin coupled, fluorescence | actives 0.15% (n = 320,000) | inhibition, % at 8.3 µM | AID 2718 | O15379; in the data active = inhibition above about 26%, passing the limit was not always enough
Bfl-1 A1 inh – inhibitors of the anti-apoptotic protein A1, read as caspase activation; MEF A1-2A-BIM cells, Caspase-Glo 3/7 luminescence, 3 h; percent of clofoctol response, vehicle zero; caspase activation, % (no concentration beside the values); actives 0.066% (n = 330,000);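 active = over half of replicate activation scores above 10%, or exactly half above 10 with the replicate mean above 10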
AI-2 QS modul – modulators of Vibrio harveyi AI-2 quorum sensing system; activity change, % at 7.5 µM; Vibrio harveyi JMH597 AI-2 luminescence/OD600 ratio, 9 h; stronger effect = lower value; strain lacks LuxN and CqsS sensors; 0 = neutral-control median; AID 2094; actives 0.4% (n = 300,000); in the data active = activity change below about -75%, passing the limit was not always enough;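 note: luminescence divided by OD600 gain over 9 h not by final OD600 alone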
Hits are given with their value. Rows were chosen to be rich in hits. Some 1.8% of all compounds tested hit in one or more screens of this group.

How did Cc1cc(/C=C\c2ccc3cc(N(C)C)ccc3[n+]2C)c(C)n1-c1ccccc1 do in these assays?
ATG4B inh: inactive; HKDC1 inh: 36.7; LANA-H2A inh: inactive; HDAC3 inhib: inactive; Bfl-1 A1 inh: inactive

How did CCCCc1c(O)c2ccccc2n(CCCC)c1=O do in these assays?
ATG4B inh: inactive; HKDC1 inh: inactive; LANA-H2A inh: 14; HDAC3 inhib: inactive; Bfl-1 A1 inh: inactive; AI-2 QS modul: inactive

How did O=c1c(Cl)c(Cl)cnn1Cc1ccccc1Cl do in these assays?
ATG4B inh: inactive; HKDC1 inh: inactive; LANA-H2A inh: inactive; HDAC3 inhib: inactive; Bfl-1 A1 inh: 8.3; AI-2 QS modul: inactive

How did O=C(O)CP(=O)(O)O do in these assays?
ATG4B inh: inactive; HKDC1 inh: inactive; LANA-H2A inh: 7.2; HDAC3 inhib: inactive; Bfl-1 A1 inh: inactive; AI-2 QS modul: inactive

What do the screens show for `Cc1ccc2cc3cc(C(=O)N4CCCCC4C)oc3nc2c1` (stereo not given)?
ATG4B inh: inactive; HKDC1 inh: inactive; LANA-H2A inh: inactive; HDAC3 inhib: inactive; Bfl-1 A1 inh: inactive; AI-2 QS modul: inactive

Results for C[C@@H]1CN([C@H](C)CO)C(=O)c2cc(NC(=O)Nc3ccc(F)cc3)ccc2O[C@H]1CN(C)C(=O)Nc1ccc(C(F)(F)F)cc1 ?
ATG4B inh: inactive; HKDC1 inh: inactive; HDAC3 inhib: inactive; Bfl-1 A1 inh: inactive

Results for O=C(NNc1nc2c(F)cccc2s1)c1ccccc1 ?
ATG4B inh: inactive; HKDC1 inh: inactive; LANA-H2A inh: inactive; HDAC3 inhib: inactive; Bfl-1 A1 inh: inactive; AI-2 QS modul: inactive

How did Cc1n[nH]c(=O)c2c(NC(=O)CSc3nnc(-c4ccco4)n3C)oc(C)c12 do in these assays?
ATG4B inh: inactive; HKDC1 inh: inactive; LANA-H2A inh: 92; HDAC3 inhib: inactive; Bfl-1 A1 inh: inactive

How did COc1ccc(S(=O)(=O)N2CCC(C(=O)NCCC3=CCCCC3)CC2)cc1C do in these assays?
ATG4B inh: inactive; HKDC1 inh: inactive; LANA-H2A inh: 34; HDAC3 inhib: inactive; Bfl-1 A1 inh: inactive; AI-2 QS modul: inactive

How did Cc1cc(C)n2nc(SCCOc3ccccc3F)nc2n1 do in these assays?
ATG4B inh: inactive; HKDC1 inh: inactive; LANA-H2A inh: inactive; HDAC3 inhib: inactive; Bfl-1 A1 inh: inactive; AI-2 QS modul: inactive

What do the screens show for `COc1cccc(-n2nnc(S(=O)(=O)c3ccc(C)cc3)c2N)c1`?
ATG4B inh: inactive; HKDC1 inh: inactive; LANA-H2A inh: inactive; HDAC3 inhib: inactive; Bfl-1 A1 inh: inactive; AI-2 QS modul: -92

Results for Cc1cc(C)cc(NC(=S)N2CCN(c3ncccn3)CC2)c1 ?
ATG4B inh: inactive; HKDC1 inh: inactive; LANA-H2A inh: 21; HDAC3 inhib: inactive; Bfl-1 A1 inh: inactive; AI-2 QS modul: inactive

What do the screens show for `N#CC(C#N)=C/C(C#N)=C(/N)N1CCN(c2ccc(Cl)cc2)CC1`?
ATG4B inh: inactive; HKDC1 inh: inactive; LANA-H2A inh: 17.6; HDAC3 inhib: inactive; Bfl-1 A1 inh: inactive; AI-2 QS modul: inactive

Results for CCOC(=O)C1CCN(C(=O)c2cc3cc4ccc(OC)cc4nc3o2)CC1 ?
ATG4B inh: inactive; HKDC1 inh: inactive; LANA-H2A inh: inactive; HDAC3 inhib: inactive; Bfl-1 A1 inh: inactive; AI-2 QS modul: inactive

How did O=C(CSC1=NCCS1)c1ccc(Cl)cc1 do in these assays?
ATG4B inh: inactive; HKDC1 inh: inactive; LANA-H2A inh: inactive; HDAC3 inhib: 72; Bfl-1 A1 inh: inactive; AI-2 QS modul: inactive

Results for CC(C)CC(NC(=O)c1cccc(Cl)c1)C(=O)O (stereo not given) ?
ATG4B inh: inactive; HKDC1 inh: inactive; LANA-H2A inh: -6.2; HDAC3 inhib: inactive; Bfl-1 A1 inh: inactive; AI-2 QS modul: inactive

How did Cc1cc(C)n(-c2ccc(NC(=O)C3CCCCN3C(=O)c3ccoc3)cc2)n1 (stereo not given) do in these assays?
ATG4B inh: inactive; HKDC1 inh: inactive; LANA-H2A inh: 55; HDAC3 inhib: inactive; Bfl-1 A1 inh: inactive; AI-2 QS modul: inactive

What do the screens show for `CCN(CC)c1ccc2c(C)c(Cl)c(=O)oc2c1`?
ATG4B inh: inactive; HKDC1 inh: inactive; LANA-H2A inh: inactive; HDAC3 inhib: inactive; Bfl-1 A1 inh: inactive; AI-2 QS modul: inactive

How did CC(C)c1ccc(NC2CCCN(C(=O)c3ccnc(Cl)c3)C2)cc1 (stereo not given) do in these assays?
ATG4B inh: inactive; HKDC1 inh: inactive; LANA-H2A inh: inactive; HDAC3 inhib: inactive; Bfl-1 A1 inh: inactive; AI-2 QS modul: inactive

What do the screens show for `Cc1cccc(NC(=S)NCc2ccc3c(c2)OCO3)c1`?
ATG4B inh: inactive; HKDC1 inh: inactive; LANA-H2A inh: inactive; HDAC3 inhib: inactive; Bfl-1 A1 inh: inactive; AI-2 QS modul: inactive
